Results reported in ChEMBL document CHEMBL5046237, “Identification of MRTX1133, a Noncovalent, Potent, and Selective KRASG12D Inhibitor” (J Med Chem, 2022).

Legend:
GTPase KRas [1] = biological target: GTPase KRas (Homo sapiens, UniProt P01116, G12D); test: Inhibition of KRAS G12D mutant in human AGS cells assessed as reduction in ERK phosphorylation measured after 3 hrs by In-Cell Western assay; format: cell-based
[2] = Inhibition of human C-terminal Avi biotinylated tagged KRAS isoform 4B G12D mutant (1 to 169 residues) expressed in Escherichia coli measured after 1 hr by HTRF assay
[3] = Binding affinity to human AviTEV6His-tagged KRAS isoform 4B G12D mutant (1 to 169 residues) expressed in Escherichia coli BL21 (DE3) assessed as dissociation constant by SPR analysis
MKN-1 = test: Cytotoxicity against human MKN-1 cells harboring wild type KRAS assessed as reduction in cell viability measured after 3 days by 2D viability assay; conditions: MKN-1, 72 h
[4] = In vivo inhibition of KRAS G12D mutant in CD-1 athymic nude-Foxn1nu mouse xenografted with human Panc 04.03 cells assessed as reduction in ERK phosphorylation in tumor lysates at 30 mg/kg, ip measured after 1 hr; format: functional; conditions: CD-1, Panc 04.03, Neoplasm
How it was run: (§1)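 The Panc 04.03 xenograft model received 30 mg/kg IP BID. Tumor pERK signal was measured 1 h and 12 h after the second dose. Mean pERK inhibition versus the vehicle cohort was assessed by two-tailed Student's t test with equal variance.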

[5] = In vivo inhibition of KRAS G12D mutant in CD-1 athymic nude-Foxn1nu mouse xenografted with human Panc 04.03 cells assessed as reduction in ERK phosphorylation in tumor lysates at 30 mg/kg, ip measured after 12 hrs; format: functional; conditions: CD-1, Panc 04.03, Neoplasm; how it was run: as §1
[6] = Antitumor activity against human Panc 04.03 cells harboring KRAS G12D mutant xenografted in CD-1 nude-Foxn1 mouse assessed as inhibition of tumor growth at 3 mg/kg, ip administered twice a day; format: functional; conditions: Panc 04.03, ip
How it was run: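 Mice bearing Panc 04.03 (KRAS G12D) xenografts were dosed IP twice daily (BID) at 3, 10 or 30 mg/kg. Tumor volume was tracked against a vehicle cohort, and mean tumor volume differences were tested by two-tailed Student's t test assuming equal variance.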

AGS = test: cells; conditions: Homo sapiens, 72 h
[7] = Antitumor activity against human Panc 04.03 cells harboring KRAS G12D mutant xenografted in CD-1 nude-Foxn1 mouse assessed as tumor regression at 10 mg/kg, ip administered twice a day; conditions: Panc 04.03, ip
[8] = Time during which free drug concentration exceeds IC50 for KRAS G12D mutant-mediated ERK phosphorylation in human Panc 04.03 cells xenografted CD-1 athymic nude-Foxn1nu mouse plasma at 30 mg/kg, ip; conditions: in vivo
[9] = AUC (0 to 24 hrs) in CD-1 athymic nude-Foxn1nu mouse xenografted with human Panc 04.03 cells at 30 mg/kg, ip BID; format: ADME, organism-based; parameters: time < 24 hr, route intraperitoneal, dose 30 mg/kg; conditions: in vivo
GTPase KRas [10] = biological target: GTPase KRas (Homo sapiens, UniProt P01116); test: Binding affinity to human AviTEV6His-tagged KRAS isoform 4B wild type (1 to 169 residues) expressed in Escherichia coli BL21 (DE3) assessed as dissociation constant by SPR analysis
How it was run: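 SPR measurement; where the KD fell beyond what the instrument can accurately determine, it was reported as an approximate value.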

| Structure (SMILES) | IC50 (GTPase KRas [1]) [nM] | IC50 [2] [nM] | Kd [3] [nM] | further results |
| --- | --- | --- | --- | --- |
| Oc1cc(-c2ncc3c(N4C[C@H]5CC[C@@H](C4)N5)nc(OCC45CCCN4CCC5)nc3c2F)c2c(Cl)cccc2c1 | 63 | < 2 |  |  |
| CN(C)CCOc1nc(N2C[C@H]3CC[C@@H](C2)N3)c2cnc(-c3cc(O)cc4ccccc34)c(F)c2n1 | > 10000 | 70 |  |  |
| Fc1ccc2cccc(-c3ncc4c(N5C[C@H]6CC[C@@H](C5)N6)nc(OCC56CCCN5CCC6)nc4c3F)c2c1F | 97 | 7 |  |  |
| CC1CN(c2nc(OC[C@@H]3CCCN3C)nc3c(F)c(-c4cc(O)cc5ccccc45)ncc23)CCN1 (mixture of isomers) |  | 2100 | 380 |  |
| O=C1CCC2(COc3nc(N4CC5CCC(C4)N5)c4cnc(-c5cc(O)cc6ccccc56)c(F)c4n3)CCCN12 (racemic) | > 10000 | 750 |  |  |
| CN1CCC[C@H]1COc1nc(N2CC3CC(C2)N3)c2cnc(-c3cc(O)cc4ccccc34)c(F)c2n1 (mixture of isomers) |  | 310 | 73 |  |
| Fc1ccc2cccc(-c3ncc4c(N5C[C@H]6CC[C@@H](C5)N6)nc(OCC56CCCN5CCC6)nc4c3F)c2c1 | 370 | 27 |  |  |
| CN1CCC[C@H]1COc1nc(N2CC3CC2CN3)c2cnc(-c3cc(O)cc4ccccc34)c(F)c2n1 (mixture of isomers) |  | 650 | 96 |  |
| CN1CCC[C@H]1COc1nc(N2CCNCC2)c2cnc(-c3cc(O)cc4ccccc34)c(F)c2n1 |  | 980 | 190 |  |
| CC1CNCCN1c1nc(OC[C@@H]2CCCN2C)nc2c(F)c(-c3cc(O)cc4ccccc34)ncc12 (mixture of isomers) |  | 1500 | 280 |  |
| Oc1cc(-c2ncc3c(N4CC5CCC(C4)N5)ncnc3c2F)c2ccccc2c1 | > 10000 |  |  |  |
| Cc1cccc2cccc(-c3ncc4c(N5C[C@H]6CC[C@@H](C5)N6)nc(OCC56CCCN5CCC6)nc4c3F)c12 | 2500 | 45 |  |  |
| Fc1c(-c2cccc3cccc(F)c23)ncc2c(N3C[C@H]4CC[C@@H](C3)N4)nc(OCC34CCCN3CCC4)nc12 | 380 | 12 |  |  |
| Oc1cc(-c2ncc3c(N4C[C@H]5CC[C@@H](C4)N5)nc(OC[C@]45CCCN4C[C@@H](F)C5)nc3c2F)c2ccccc2c1 |  | < 2 |  |  |
| CN(C)C1CN(c2nc(N3CC4CCC(C3)N4)c3cnc(-c4cc(O)cc5ccccc45)c(F)c3n2)C1 | 1300 | 69 |  |  |
| CCc1cccc2cccc(-c3ncc4c(N5C[C@H]6CC[C@@H](C5)N6)nc(OCC56CCCN5CCC6)nc4c3F)c12 | 200 | 6 |  |  |
| C#Cc1cccc2cc(O)cc(-c3ncc4c(N5C[C@H]6CC[C@@H](C5)N6)nc(OCC56CCCN5CCC6)nc4c3F)c12 | 14 | < 2 |  |  |
| CN1CCC[C@H]1COc1nc(N2C[C@H]3CC[C@@H](C2)N3)c2cnc(-c3cc(O)cc4ccccc34)c(F)c2n1 |  | 5 | 0.8 |  |

| Structure (SMILES) | IC50 (GTPase KRas [1]) [nM] | IC50 [2] [nM] | Kd [3] [nM] | further results |
| --- | --- | --- | --- | --- |
| C#Cc1cccc2cccc(-c3ncc4c(N5C[C@H]6CC[C@@H](C5)N6)nc(OCC56CCCN5CCC6)nc4c3F)c12 | 71 | 3 |  |  |
| C#Cc1c(F)ccc2cc(O)cc(-c3ncc4c(N5C[C@H]6CC[C@@H](C5)N6)nc(OC[C@@]56CCCN5C[C@H](F)C6)nc4c3F)c12 |  |  | 0.0002 | IC50 (MKN-1): > 3000 nM; inhibition in vivo at 30 mg/kg [4]: 62%; inhibition in vivo at 30 mg/kg [5]: 74%; inhibition in vivo at 3 mg/kg [6]: 94%; IC50 (AGS): 6 nM; tumor regression % at 10 mg/kg [7]: 62%; T>IC50 [8]: 8 h |
| C#Cc1c(F)ccc2cccc(-c3ncc4c(N5C[C@H]6CC[C@@H](C5)N6)nc(OCC56CCCN5CCC6)nc4c3F)c12 | 24 | < 2 |  | AUC at 24 h [9]: 9500 ng·h/mL |
| Oc1cc(-c2ncc3c(N4C[C@H]5CC[C@@H](C4)N5)nc(OCCN4C[C@@H]5C[C@H]4CO5)nc3c2F)c2ccccc2c1 | 3000 | 62 |  |  |
| CN1CCC[C@H]1COc1nc(N2CCCNCC2)c2cnc(-c3cc(O)cc4ccccc34)c(F)c2n1 |  | 2600 | 420 |  |
| CN1CCC[C@H]1COc1nc(N2CCNCC2)c2cnc(-c3cccc4cccc(Cl)c34)c(F)c2n1 |  |  | 3500 | Kd (GTPase KRas [10]): 36000 nM |
| CN1CCC[C@H]1COc1nc(N2CCOCC2)c2cnc(-c3cc(O)cc4ccccc34)c(F)c2n1 |  | 12000 | 1500 | Kd (GTPase KRas [10]): 560 nM |
| Oc1cc(-c2ncc3c(N4CC5CCC(C4)N5)nc(OCC45CCCCN4CCC5)nc3c2F)c2ccccc2c1 (racemic) | 650 | 12 |  |  |
| OCc1cccc2cccc(-c3ncc4c(N5C[C@H]6CC[C@@H](C5)N6)nc(OCC56CCCN5CCC6)nc4c3F)c12 | > 10000 | 79 |  |  |
| CN1CCN(c2nc(OC[C@@H]3CCCN3C)nc3c(F)c(-c4cc(O)cc5ccccc45)ncc23)CC1 |  | 54000 | 8700 | Kd (GTPase KRas [10]): 6200 nM |
| Oc1cc(-c2ncc3c(N4C[C@H]5CC[C@@H](C4)N5)nc(OC[C@@]45CCCN4C[C@H](F)C5)nc3c2F)c2ccccc2c1 |  | < 2 |  |  |
| COc1cccc2cccc(-c3ncc4c(N5C[C@H]6CC[C@@H](C5)N6)nc(OCC56CCCN5CCC6)nc4c3F)c12 | 1200 | 86 |  |  |
| CN1CCC[C@H]1COc1nc(N2CC3CCC2CN3)c2cnc(-c3cc(O)cc4ccccc34)c(F)c2n1 (stereo partly specified) |  | 68 | 9 |  |
| Fc1c(-c2cccc3ccccc23)ncc2c(N3C[C@H]4CC[C@@H](C3)N4)nc(OCC34CCCN3CCC4)nc12 | > 10000 | 360 |  |  |
| Oc1cc(-c2ncc3c(N4C[C@H]5CC[C@@H](C4)N5)nc(OCC45CCCN4CCC5)nc3c2F)c2ccccc2c1 | 270 | < 2 |  |  |
| Fc1c(-c2cccc3cccc(Cl)c23)ncc2c(N3C[C@H]4CC[C@@H](C3)N4)nc(OCC34CCCN3CCC4)nc12 | 190 | 15 |  |  |
| Cn1ccnc1CCOc1nc(N2C[C@H]3CC[C@@H](C2)N3)c2cnc(-c3cc(O)cc4ccccc34)c(F)c2n1 | 3500 | 30 |  |  |
